Reference: ChEMBL document CHEMBL1150057, “Bioactive ergost-5-ene-3 beta, 7 alpha-diol derivatives from Pseudobersama mossambicensis” (J Nat Prod, 1992)

Key:
Saccharomyces cerevisiae [1] = experiment: DNA damaging activity against RS188N rad DNA repair gene expressing wild type Saccharomyces cerevisiae assessed as drug level required to produce 12 mm zone of inhibition after 48 hrs; assay type: functional
How it was run: (§1)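 Yeast agar-well diffusion: strain plated on YPD agar (7 mm layer); 6 mm wells cut with cork borer; sample dissolved in DMSO-MeOH (1:1), 100 μl per well. Plates read after 48 h at 30°. IC12 = concentration (μg/ml) giving a 12 mm inhibition zone, taken from dose-response curves by linear regression (log dose as Y, zone size as X).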

Saccharomyces cerevisiae [2] = experiment: DNA damaging activity against RS167N rad6 DNA repair gene deficient Saccharomyces cerevisiae mutant assessed as drug level required to produce 12 mm zone of inhibition after 48 hrs; assay type: functional; how it was run: as §1
Saccharomyces cerevisiae [3] = experiment: DNA damaging activity against RS322YK rad52 DNA repair gene deficient Saccharomyces cerevisiae mutant assessed as drug level required to produce 12 mm zone of inhibition after 48 hrs; assay type: functional; how it was run: as §1
P388 = experiment: Cytotoxicity against mouse P388 cells; assay type: functional, cell-based

SMILES | IC12 (Saccharomyces cerevisiae [1]) [µg/mL] | IC12 (Saccharomyces cerevisiae [2]) [µg/mL] | IC12 (Saccharomyces cerevisiae [3]) [µg/mL] | IC50 (P388) [µM]
CC(C)C1(CC[C@@H](C)[C@H]2CC[C@H]3[C@@H]4[C@H](O)C=C5C[C@@H](O)CC[C@]5(C)[C@H]4CC[C@]23C)CO1 (stereo partly drawn) | > 50 | 6 | 0.4 | –
C=C(CC[C@@H](C)[C@H]1CC[C@H]2[C@@H]3[C@H](O)C=C4C[C@@H](O)CC[C@]4(C)[C@H]3CC[C@]12C)C(C)C | > 1500 | 12 | 8 | 4.3
CC[C@@]1(O)C(=O)OCc2c1cc1n(c2=O)Cc2cc3ccccc3nc2-1 [CAMPTOTHECIN] | – | 8.7 | 0.6 | –
COC1=C(N)C(=O)c2nc(-c3nc(C(=O)O)c(C)c(-c4ccc(OC)c(OC)c4O)c3N)ccc2C1=O [STREPTONIGRIN] | – | 2.4 | 0.4 | –
CC(C)C(O)(CO)CC[C@@H](C)[C@H]1CC[C@H]2[C@@H]3[C@H](O)C=C4C[C@@H](O)CC[C@]4(C)[C@H]3CC[C@]12C (stereo partly drawn) | > 100 | – | 1 | –
